Experimental data pooled from the literature.
Compare with care: the assays were run in different laboratories.
HTR2B: 5-hydroxytryptamine receptor 2B (HTR2B, Homo sapiens, UniProt P41595)
HTR2C: 5-hydroxytryptamine receptor 2C (HTR2C, Homo sapiens, UniProt P28335)

SMILES | target | effect on | mode | method | tested at | endpoint | result
COc1cc2c3c(c1OC)-c1c(OC)ccc(Br)c1CC3N(C)CC2 (stereo not drawn) | HTR2B | ligand displacement | – | radioligand | 10 µM | inhibition | 88%
CN1CCC[C@H]1c1cccnc1 | Neuronal acetylcholine receptor; alpha3/beta4 (Rattus norvegicus, UniProt P04757+P12392) | ligand displacement | – | radioligand | 50 µM | inhibition | 65.5%
COc1cc2c3c(c1OC)-c1c(OC)ccc(Cl)c1CC3N(C)CC2 (racemic) | HTR2B | ligand displacement | – | radioligand | 10 µM | inhibition | 87%
COc1cc(C(F)(F)F)c(OC)cc1C1CCCNC1 (stereo not drawn) | HTR2C | G protein activation | agonist | BRET | – | Emax | 85%
Nc1ncnc2c1ncn2[C@@H]1O[C@H](C[C@@H](N)CC[C@H](N)C(=O)O)[C@@H](O)[C@H]1O | mRNA cap guanine-N(7) methyltransferase (RNMT, Homo sapiens, UniProt O43148) | enzyme activity | inhibitor | – | 50 µM | inhibition | 85.3%
c1cncc([C@@H]2CCCN2)c1 | HTR2C | ligand displacement | – | – | 50 µM | inhibition | -12.7%
COc1cc2c3c(c1OC)-c1c(cccc1OC)CC3N(C)CC2 (racemic) | HTR2B | ligand displacement | – | radioligand | 10 µM | inhibition | 86%
[2H]c1c([2H])c([C@]2([2H])CCCN2C(=O)C(C)(C)Oc2ccc3cn[nH]c3c2)c([2H])c([2H])c1C([2H])([2H])[2H] | BMP-2-inducible protein kinase (BMP2K, Homo sapiens, UniProt Q9NSY1) | binding | – | competition with immobilised ligand | 1 µM | remaining binding | 77%
CC(C)CC(=O)OC[C@H]1O[C@@](C#N)(c2ccc3c(N)ncnn23)[C@H](O)[C@@H]1O | HTR2C | cell-free assay | – | – | 20 µM | inhibition | 10%
